Experimental data: ChEMBL document CHEMBL1649418, “Pyrimidine derivatives as potent and selective A3 adenosine receptor antagonists” (J Med Chem, 2011)

Legend:
[1] = biological target: T1, Adenosine receptor A2b (Homo sapiens, UniProt P29275); test: Displacement of [3H]DPCPX from human adenosine A2B receptor expressed in HEK293 cells by liquid scintillation counting; format: cell-based
T1 sequence (P29275 whole entry): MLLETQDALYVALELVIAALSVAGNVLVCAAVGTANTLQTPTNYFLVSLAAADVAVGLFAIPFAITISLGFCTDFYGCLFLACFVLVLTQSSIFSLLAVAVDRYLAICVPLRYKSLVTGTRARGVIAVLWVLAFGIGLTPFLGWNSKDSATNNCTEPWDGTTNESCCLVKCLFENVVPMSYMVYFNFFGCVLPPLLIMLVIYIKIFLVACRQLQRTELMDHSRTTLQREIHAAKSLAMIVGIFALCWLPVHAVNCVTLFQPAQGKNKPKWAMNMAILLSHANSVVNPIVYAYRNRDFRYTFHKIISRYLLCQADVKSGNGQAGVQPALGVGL
Summary of the method: (§1)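 HEK-293 membranes (18 μg) were incubated with [3H]DPCPX (35 nM) at 25 °C for 30 min, with six concentrations from 0.1 nM to 1 μM. Nonspecific binding was defined with 400 μM NECA. Filters were washed six times with ice-cold buffer and counted by scintillation. Ki (Cheng–Prusoff) is mean ± SEM, n=3; % displacement at 0.1 μM is n=2.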

[2] = biological target: T2, Adenosine receptor A1 (Homo sapiens, UniProt P30542); test: Displacement of [3H]DPCPX from human adenosine A1 receptor expressed in CHO cells by liquid scintillation counting; format: cell-based
T2 sequence (P30542 whole entry): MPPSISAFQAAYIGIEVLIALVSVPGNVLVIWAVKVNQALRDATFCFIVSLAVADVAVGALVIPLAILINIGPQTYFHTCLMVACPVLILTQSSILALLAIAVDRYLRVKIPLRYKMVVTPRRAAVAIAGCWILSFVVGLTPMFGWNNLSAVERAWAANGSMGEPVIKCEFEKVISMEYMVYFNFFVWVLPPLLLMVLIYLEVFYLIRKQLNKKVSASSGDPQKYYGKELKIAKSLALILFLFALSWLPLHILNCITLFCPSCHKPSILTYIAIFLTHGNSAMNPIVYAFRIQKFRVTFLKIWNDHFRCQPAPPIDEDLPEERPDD
Summary of the method: (§2)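 Transfected CHO cell membranes (15 μg) were incubated with [3H]DPCPX at 25 °C for 60 min, with six test concentrations from 0.1 nM to 1 μM. Nonspecific binding was defined with 10 μM R-PIA. Filters were washed four times with ice-cold buffer before scintillation counting. Ki (Cheng–Prusoff) is mean ± SEM, n=3; % displacement at 0.1 μM is n=2.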

[3] = biological target: T3, Adenosine receptor A3 (Homo sapiens, UniProt P0DMS8); test: Displacement of [3H]NECA from human adenosine A3 receptor expressed in human HeLa cells by liquid scintillation counting; format: cell-based; conditions: read-out: Ki
T3 sequence (P0DMS8 whole entry): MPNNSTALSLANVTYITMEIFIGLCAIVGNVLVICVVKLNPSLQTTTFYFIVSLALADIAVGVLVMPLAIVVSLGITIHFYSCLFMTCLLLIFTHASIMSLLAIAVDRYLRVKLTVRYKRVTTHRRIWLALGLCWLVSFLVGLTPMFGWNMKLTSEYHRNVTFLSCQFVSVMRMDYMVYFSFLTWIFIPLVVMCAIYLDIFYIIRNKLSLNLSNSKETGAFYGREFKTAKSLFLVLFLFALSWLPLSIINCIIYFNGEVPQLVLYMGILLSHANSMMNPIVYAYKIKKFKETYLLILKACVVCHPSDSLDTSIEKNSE
Summary of the method: (§3)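 HeLa membranes (90 μg) carrying hA3AR were incubated with [3H]NECA (30 nM) at 25 °C for 180 min, with six concentrations from 0.1 nM to 1 μM. Nonspecific binding was defined with 100 μM R-PIA. Filters were washed six times and counted by scintillation.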

[4] = biological target: T4, Adenosine receptor A2a (Homo sapiens, UniProt P29274); test: Displacement of [3H][…] from human adenosine A2A receptor expressed in human HeLa cells by liquid scintillation counting; format: cell-based
Summary of the method: (§4)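 Nonspecific binding was defined with 50 μM NECA. Filters were washed four times with ice-cold buffer, then counted by scintillation. Ki (Cheng–Prusoff) is mean ± SEM, n=3; % displacement at 0.1 μM is n=2.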

[5] = biological target: T5, Adenosine receptor A3 (Homo sapiens) (UniProt P0DMS8); test: Antagonist activity at human adenosine A3 receptor expressed in human HeLa cells assessed as inhibition of forskolin-stimulated cAMP production by enzyme immunoassay; format: functional, cell-based
T5 sequence (whole entry): T3 sequence (P0DMS8 whole entry)
Summary of the method: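 Intact cells expressing hA3AR were stimulated with 10 μM forskolin, and receptor activation was induced with 0.1 μM NECA. Antagonist concentration-response curves were run against the NECA-induced cAMP decrease, with cAMP measured by enzyme immunoassay. K_B was derived from IC50, agonist concentration, agonist EC50 and curve slope. Data are mean ± SEM of two separate experiments.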

[6] = biological target: T4, Adenosine receptor A2a; test: Displacement of [3H][…] from human adenosine A2A receptor expressed in human HeLa cells at 0.1 uM by liquid scintillation counting; format: cell-based; summary of the method: as §4
[7] = biological target: T6, Adenosine receptor A1 (Homo sapiens) (UniProt P30542); test: Displacement of [3H]DPCPX from human adenosine A1 receptor expressed in CHO cells at 0.1 uM by liquid scintillation counting; format: cell-based; summary of the method: as §2
T6 sequence (whole entry): T2 sequence (P30542 whole entry)

[8] = biological target: T7, Adenosine receptor A2b (Homo sapiens) (UniProt P29275); test: Displacement of [3H]DPCPX from human adenosine A2B receptor expressed in HEK293 cells at 0.1 uM by liquid scintillation counting; format: cell-based; summary of the method: as §1
T7 sequence (whole entry): T1 sequence (P29275 whole entry)

[9] = biological target: T5, Adenosine receptor A3 (Homo sapiens); test: Displacement of [3H]NECA from human adenosine A3 receptor expressed in human HeLa cells at 0.1 uM by liquid scintillation counting; format: cell-based
Summary of the method: as §3, with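 “scintillation. Ki (Cheng–Prusoff) is mean ± SEM, n=3; % displacement at 0.1 μM is n=2.” for “scintillation.”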

[10] = biological target: T4, Adenosine receptor A2a; test: Displacement of [3H][…] from human adenosine A2A receptor expressed in human HeLa cells at 1 uM by liquid scintillation counting; format: cell-based
[11] = biological target: T5, Adenosine receptor A3 (Homo sapiens); test: Displacement of [3H]NECA from human adenosine A3 receptor expressed in human HeLa cells at 1 uM by liquid scintillation counting; format: cell-based
[12] = biological target: T7, Adenosine receptor A2b (Homo sapiens); test: Displacement of [3H]DPCPX from human adenosine A2B receptor expressed in HEK293 cells at 1 uM by liquid scintillation counting; format: cell-based

T4 sequence (P29274 whole entry): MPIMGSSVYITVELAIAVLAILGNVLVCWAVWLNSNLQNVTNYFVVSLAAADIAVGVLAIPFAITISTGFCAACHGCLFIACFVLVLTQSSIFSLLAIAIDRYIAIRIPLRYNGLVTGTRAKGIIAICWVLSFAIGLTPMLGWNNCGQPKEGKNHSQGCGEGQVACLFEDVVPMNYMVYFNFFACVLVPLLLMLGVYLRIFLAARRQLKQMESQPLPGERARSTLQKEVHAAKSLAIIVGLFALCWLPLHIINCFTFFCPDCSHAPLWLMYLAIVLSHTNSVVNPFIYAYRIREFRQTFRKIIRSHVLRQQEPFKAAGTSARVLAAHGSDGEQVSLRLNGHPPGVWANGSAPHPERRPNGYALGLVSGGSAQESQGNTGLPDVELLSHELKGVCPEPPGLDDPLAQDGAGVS

Row | Ki [1] [µM] | Ki [2] [µM] | Ki [3] [µM] | Ki [4] [µM] | inhibition [8] [%] | SMILES | further results
1 | 0.0164 | 0.0078 | 0.0099 | 0.0057 | – | CCCC(=O)Nc1cc(-c2ccco2)nc(-c2ccco2)n1 | –
2 | – | – | 0.0054 | – | 2 | COc1ccc(-c2cc(NC(C)=O)nc(-c3ccc(OC)cc3OC)n2)c(OC)c1 | Kb [5]: 0.00385 µM; inhibition [6]: 6%; inhibition [7]: 1%
3 | – | 0.0235 | – | 0.647 | 6 | CCCC(=O)Nc1nc(-c2ccccc2F)cc(-c2ccccc2F)n1 | inhibition [9]: 15%
4 | – | 0.255 | – | 0.201 | 3 | CCCC(=O)Nc1nc(-c2cccs2)cc(-c2cccs2)n1 | inhibition [9]: 24%
5 | – | 0.0857 | – | 4.57 | 12 | CCCC(=O)Nc1nc(-c2ccsc2)cc(-c2ccsc2)n1 | inhibition [9]: 2%
6 | – | – | 0.011 | – | 1 | CCCC(=O)Nc1cc(-c2ccc(OC)cc2)nc(-c2ccc(OC)cc2)n1 | Kb [5]: 0.00157 µM; inhibition [6]: 4%; inhibition [7]: 8%
7 | 0.165 | 0.0394 | 0.0642 | 0.0635 | – | CCC(=O)Nc1cc(-c2ccsc2)nc(-c2ccsc2)n1 | –
8 | – | – | 0.0253 | – | 3 | CCC(=O)Nc1cc(-c2ccc(Cl)cc2)nc(-c2ccc(Cl)cc2)n1 | Kb [5]: 0.00388 µM; inhibition [6]: 20%; inhibition [7]: 16%
9 | 0.0205 | 0.0155 | 0.0062 | 0.0064 | – | CCC(=O)Nc1cc(-c2ccco2)nc(-c2ccco2)n1 | –
10 | – | – | – | – | – | CC(C)C(=O)Nc1nc(-c2ccccc2)cc(-c2ccccc2)n1 | inhibition [10]: 44%; inhibition [11]: 45%; inhibition [12]: 79%
11 | 0.049 | 0.132 | 0.0126 | 0.0828 | – | CCC(=O)Nc1cc(-c2ccoc2)nc(-c2ccoc2)n1 | –
12 | – | 0.0316 | 0.16 | 0.103 | 16 | CCC(=O)Nc1cc(-c2ccccc2F)nc(-c2ccccc2F)n1 | –
13 | 0.0425 | 0.0313 | 0.531 | 0.554 | – | CCC(=O)Nc1nc(-c2ccccc2)cc(-c2ccccc2)n1 | –
14 | – | 0.0177 | 0.0033 | 3.35 | 2 | CC(=O)Nc1cc(-c2ccc3c(c2)OCO3)nc(-c2ccc3c(c2)OCO3)n1 | –
15 | – | 0.0823 | 0.0348 | 1.83 | 2 | CCCC(=O)Nc1cc(-c2ccc(F)cc2)nc(-c2ccc(F)cc2)n1 | –
16 | 0.012 | 0.0407 | 0.003 | 0.0081 | – | CC(=O)Nc1cc(-c2ccco2)nc(-c2ccco2)n1 | –

Row | Ki [1] [µM] | Ki [2] [µM] | Ki [3] [µM] | Ki [4] [µM] | inhibition [8] [%] | SMILES | further results
17 | – | 0.0839 | 0.0121 | 0.429 | 1 | CCC(=O)Nc1cc(-c2ccc(F)cc2)nc(-c2ccc(F)cc2)n1 | –
18 | – | – | – | – | 14 | CCCC(=O)Nc1nc(-c2ccccc2)cc(-c2ccccc2)n1 | inhibition [10]: 7%; inhibition [6]: 3%; inhibition [9]: 17%; inhibition [11]: 38%; inhibition [12]: 54%
19 | – | 0.00214 | 0.17 | 0.196 | – | O=C(Nc1nc(-c2ccccc2)cc(-c2ccccc2)n1)C1CCCC1 | inhibition [12]: 52%
20 | 1.67 | 0.00528 | 0.0145 | 2.54 | – | CCC(=O)Nc1cc(-c2ccc3c(c2)OCO3)nc(-c2ccc3c(c2)OCO3)n1 | –
21 | – | 0.0187 | 0.135 | 0.142 | 9 | CCCC(=O)Nc1cc(-c2ccccc2F)nc(-c2ccccc2F)n1 | –
22 | 0.0766 | 0.0223 | 0.0455 | 0.0845 | – | CCC(=O)Nc1cc(-c2ccccc2)nc(-c2ccccc2)n1 | –
23 | 3.25 | 0.367 | 1.28 | 1.89 | – | CCC(=O)Nc1nc(-c2ccsc2)cc(-c2ccsc2)n1 | –
24 | 0.302 | – | 0.0101 | 0.074 | – | CC(=O)Nc1cc(-c2ccoc2)nc(-c2ccoc2)n1 | inhibition [7]: 1%
25 | – | 0.0329 | 0.0218 | 0.114 | 17 | CCC(=O)Nc1cc(-c2cccs2)nc(-c2cccs2)n1 | –
26 | 0.374 | 0.505 | 4.43 | 0.183 | – | CCC(=O)Nc1nc(-c2ccc(SC)cc2)cc(-c2ccc(SC)cc2)n1 | –
27 | – | – | – | – | – | CC(C)(C)CC(=O)Nc1cc(-c2ccccc2)nc(-c2ccccc2)n1 | inhibition [10]: 32%; inhibition [11]: 39%; inhibition [12]: 4%
28 | – | – | 0.0044 | – | 2 | CC(=O)Nc1cc(-c2ccc(C)cc2)nc(-c2ccc(C)cc2)n1 | Kb [5]: 0.00356 µM; inhibition [6]: 8%; inhibition [7]: 2%
29 | – | 0.0195 | 0.171 | 0.103 | 1 | CCCC(=O)Nc1cc(-c2ccccc2)nc(-c2ccccc2)n1 | –
30 | – | 0.0651 | – | 0.544 | 1 | CCCC(=O)Nc1cc(-c2ccoc2)nc(-c2ccoc2)n1 | inhibition [9]: 3%
31 | 0.307 | 0.0482 | 0.279 | 0.424 | – | CCC(=O)Nc1nc(-c2ccccc2F)cc(-c2ccccc2F)n1 | –

Row | SMILES | Ki [1] [µM] | Ki [2] [µM] | Ki [3] [µM] | Ki [4] [µM] | inhibition [8] [%] | further results
32 | CCC(=O)Nc1cc(-c2ccc(OC)cc2)nc(-c2ccc(OC)cc2)n1 | – | – | 0.0036 | – | 3 | Kb [5]: 0.0014 µM; inhibition [6]: 1%; inhibition [7]: 8%
